In ChEMBL document CHEMBL1287651, “Synthesis and in vitro antibacterial activity of fluoroquinolone derivatives containing 3-(N'-alkoxycarbamimidoyl)-4-(alkoxyimino) pyrrolidines” (2010):
Converted amounts (≈) assume the structure as drawn.

Experiments:
Format in all cases: functional
Staphylococcus aureus [1] = experiment: Antibacterial activity against Staphylococcus aureus ATCC […] after 18 to 24 hrs by twofold serial dilution method
Outline: (§1)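 MIC determined by the standard twofold serial dilution method on agar media, screening against Gram-positive and Gram-negative strains. Levofloxacin and gemifloxacin were run alongside as reference drugs.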

Staphylococcus aureus [2] = experiment: Antibacterial activity against methicillin-resistant Staphylococcus aureus 08-1 after 18 to 24 hrs by twofold serial dilution method
Outline: (§2)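 Standard twofold serial agar dilution method on agar media for MIC determination. Screened against representative Gram-positive and Gram-negative strains. Levofloxacin and GMFX served as control drugs.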

Staphylococcus aureus [3] = experiment: Antibacterial activity against methicillin-sensitive Staphylococcus aureus 08-2 after 18 to 24 hrs by twofold serial dilution method; outline: as §2
[4] = test system: Staphylococcus epidermidis; experiment: Antibacterial activity against methicillin-resistant Staphylococcus epidermidis 09-2 after 18 to 24 hrs by twofold serial dilution method; outline: as §2
[5] = test system: Staphylococcus epidermidis; experiment: Antibacterial activity against methicillin-resistant Staphylococcus epidermidis 09-3 after 18 to 24 hrs by twofold serial dilution method; outline: as §2
[6] = test system: Staphylococcus epidermidis; experiment: Antibacterial activity against methicillin-resistant Staphylococcus epidermidis 09-4 after 18 to 24 hrs by twofold serial dilution method; outline: as §2
[7] = test system: Staphylococcus epidermidis; experiment: Antibacterial activity against methicillin-sensitive Staphylococcus epidermidis 09-3 after 18 to 24 hrs by twofold serial dilution method; outline: as §2
[8] = test system: Staphylococcus epidermidis; experiment: Antibacterial activity against methicillin-sensitive Staphylococcus epidermidis 09-6 after 18 to 24 hrs by twofold serial dilution method; outline: as §2
Streptococcus pneumoniae [9] = experiment: Antibacterial activity against Streptococcus pneumoniae 08-2 after 18 to 24 hrs by twofold serial dilution method; outline: as §1
Streptococcus pneumoniae [10] = experiment: Antibacterial activity against Streptococcus pneumoniae 08-4 after 18 to 24 hrs by twofold serial dilution method; outline: as §1
Enterococcus faecium [11] = experiment: Antibacterial activity against Enterococcus faecium 08-2 after 18 to 24 hrs by twofold serial dilution method; outline: as §1
Enterococcus faecium [12] = experiment: Antibacterial activity against Enterococcus faecium 08-7 after 18 to 24 hrs by twofold serial dilution method; outline: as §1
Enterococcus faecalis [13] = experiment: Antibacterial activity against Enterococcus faecalis 08-10 after 18 to 24 hrs by twofold serial dilution method; outline: as §1
Enterococcus faecalis [14] = experiment: Antibacterial activity against Enterococcus faecalis 08-12 after 18 to 24 hrs by twofold serial dilution method; outline: as §1
Escherichia coli [15] = experiment: Antibacterial activity against Escherichia coli ATCC 25922 after 18 to 24 hrs by twofold serial dilution method; outline: as §1
Escherichia coli [16] = experiment: Antibacterial activity against Escherichia coli 08-21 after 18 to 24 hrs by twofold serial dilution method; outline: as §1
Escherichia coli [17] = experiment: Antibacterial activity against Escherichia coli 08-22 after 18 to 24 hrs by twofold serial dilution method; outline: as §1
Klebsiella pneumoniae [18] = experiment: Antibacterial activity against Klebsiella pneumoniae 09-21 after 18 to 24 hrs by twofold serial dilution method; outline: as §1
Klebsiella pneumoniae [19] = experiment: Antibacterial activity against Klebsiella pneumoniae 09-22 after 18 to 24 hrs by twofold serial dilution method; outline: as §1
Klebsiella pneumoniae [20] = experiment: Antibacterial activity against Klebsiella pneumoniae 09-23 after 18 to 24 hrs by twofold serial dilution method; outline: as §1
Pseudomonas aeruginosa [21] = experiment: Antibacterial activity against Pseudomonas aeruginosa ATCC 27853 after 18 to 24 hrs by twofold serial dilution method; outline: as §1
Pseudomonas aeruginosa [22] = experiment: Antibacterial activity against Pseudomonas aeruginosa 09-32 after 18 to 24 hrs by twofold serial dilution method; outline: as §1
Pseudomonas aeruginosa [23] = experiment: Antibacterial activity against Pseudomonas aeruginosa 09-33 after 18 to 24 hrs by twofold serial dilution method; outline: as §1
Pseudomonas aeruginosa [24] = experiment: Antibacterial activity against Pseudomonas aeruginosa 09-34 after 18 to 24 hrs by twofold serial dilution method; outline: as §1
Pseudomonas aeruginosa [25] = experiment: Antibacterial activity against Pseudomonas aeruginosa 09-35 after 18 to 24 hrs by twofold serial dilution method; outline: as §1
Enterococcus faecium [26] = experiment: Ratio of compound MIC to levofloxacin MIC for Enterococcus faecium 08-7
Klebsiella pneumoniae [27] = experiment: Ratio of compound MIC to levofloxacin MIC for Klebsiella pneumoniae 09-22
Enterococcus faecium [28] = experiment: Ratio of compound MIC to gemifloxacin MIC for Enterococcus faecium 08-7
Klebsiella pneumoniae [29] = experiment: Ratio of compound MIC to gemifloxacin MIC for Klebsiella pneumoniae 09-22
Streptococcus pneumoniae [30] = experiment: Ratio of compound MIC to levofloxacin MIC for Streptococcus pneumoniae

## CCO/N=C(/N)C1CN(c2c(F)cc3c(=O)c(C(=O)O)cn4c3c2OC[C@@H]4C)C/C1=N\OC (stereo partly specified)
Staphylococcus aureus [1]
  MIC: 0.125 µg/mL (≈ 0.271 µM)
Staphylococcus aureus [2]
  MIC: 0.06 µg/mL (≈ 0.13 µM)
Staphylococcus aureus [3]
  MIC: 0.125 µg/mL (≈ 0.271 µM)
[4]
  MIC: 0.06 µg/mL (≈ 0.13 µM)
[5]
  MIC: 0.06 µg/mL (≈ 0.13 µM)
[6]
  MIC: 0.06 µg/mL (≈ 0.13 µM)
[7]
  MIC: 0.06 µg/mL (≈ 0.13 µM)
[8]
  MIC: 0.06 µg/mL (≈ 0.13 µM)
Streptococcus pneumoniae [9]
  MIC: 8 µg/mL (≈ 17.3 µM)
Streptococcus pneumoniae [10]
  MIC: 8 µg/mL (≈ 17.3 µM)
Enterococcus faecium [11]
  MIC: > 128 µg/mL
Enterococcus faecium [12]
  MIC: 0.06 µg/mL (≈ 0.13 µM)
Enterococcus faecalis [13]
  MIC: 128 µg/mL (≈ 277 µM)
Enterococcus faecalis [14]
  MIC: > 128 µg/mL
Escherichia coli [15]
  MIC: 128 µg/mL (≈ 277 µM)
Escherichia coli [16]
  MIC: > 128 µg/mL
Escherichia coli [17]
  MIC: > 128 µg/mL
Klebsiella pneumoniae [18]
  MIC: > 128 µg/mL
Klebsiella pneumoniae [19]
  MIC: 0.5 µg/mL (≈ 1.08 µM)
Klebsiella pneumoniae [20]
  MIC: > 128 µg/mL
Pseudomonas aeruginosa [21]
  MIC: 16 µg/mL (≈ 34.7 µM)
Pseudomonas aeruginosa [22]
  MIC: 16 µg/mL (≈ 34.7 µM)
Pseudomonas aeruginosa [23]
  MIC: > 128 µg/mL
Pseudomonas aeruginosa [24]
  MIC: > 128 µg/mL
Pseudomonas aeruginosa [25]
  MIC: 16 µg/mL (≈ 34.7 µM)
Enterococcus faecium [26]
  Ratio: 32
Klebsiella pneumoniae [27]
  Ratio: 16
Enterococcus faecium [28]
  Ratio: 32
Klebsiella pneumoniae [29]
  Ratio: 16

## CCO/N=C1\CN(c2c(F)cc3c(=O)c(C(=O)O)cn(CC)c3c2F)CC1/C(N)=N\OC (stereo unspecified)
Staphylococcus aureus [1]
  MIC: 1 µg/mL (≈ 2.22 µM)
Staphylococcus aureus [2]
  MIC: 0.25 µg/mL (≈ 0.554 µM)
Staphylococcus aureus [3]
  MIC: 8 µg/mL (≈ 17.7 µM)
[4]
  MIC: 8 µg/mL (≈ 17.7 µM)
[5]
  MIC: 0.25 µg/mL (≈ 0.554 µM)
[6]
  MIC: 0.125 µg/mL (≈ 0.277 µM)
[7]
  MIC: 0.125 µg/mL (≈ 0.277 µM)
[8]
  MIC: 0.25 µg/mL (≈ 0.554 µM)
Streptococcus pneumoniae [9]
  MIC: 0.25 µg/mL (≈ 0.554 µM)
Streptococcus pneumoniae [10]
  MIC: 0.25 µg/mL (≈ 0.554 µM)
Enterococcus faecium [11]
  MIC: > 128 µg/mL
Enterococcus faecium [12]
  MIC: > 128 µg/mL
Enterococcus faecalis [13]
  MIC: > 128 µg/mL
Enterococcus faecalis [14]
  MIC: > 128 µg/mL
Escherichia coli [15]
  MIC: > 128 µg/mL
Escherichia coli [16]
  MIC: > 128 µg/mL
Escherichia coli [17]
  MIC: > 128 µg/mL
Klebsiella pneumoniae [18]
  MIC: > 128 µg/mL
Klebsiella pneumoniae [19]
  MIC: 8 µg/mL (≈ 17.7 µM)
Klebsiella pneumoniae [20]
  MIC: > 128 µg/mL
Pseudomonas aeruginosa [21]
  MIC: 128 µg/mL (≈ 284 µM)
Pseudomonas aeruginosa [22]
  MIC: > 128 µg/mL
Pseudomonas aeruginosa [23]
  MIC: > 128 µg/mL
Pseudomonas aeruginosa [24]
  MIC: > 128 µg/mL
Pseudomonas aeruginosa [25]
  MIC: > 128 µg/mL
Streptococcus pneumoniae [30]
  Ratio: 8

## CCO/N=C1\CN(c2nc3c(cc2F)c(=O)c(C(=O)O)cn3C2CC2)CC1/C(N)=N\O (stereo unspecified)
Staphylococcus aureus [1]
  MIC: 0.25 µg/mL (≈ 0.578 µM)
Staphylococcus aureus [2]
  MIC: 0.25 µg/mL (≈ 0.578 µM)
Staphylococcus aureus [3]
  MIC: 0.25 µg/mL (≈ 0.578 µM)
[4]
  MIC: 0.25 µg/mL (≈ 0.578 µM)
[5]
  MIC: 0.25 µg/mL (≈ 0.578 µM)
[6]
  MIC: 0.25 µg/mL (≈ 0.578 µM)
[7]
  MIC: 0.25 µg/mL (≈ 0.578 µM)
[8]
  MIC: 0.25 µg/mL (≈ 0.578 µM)
Streptococcus pneumoniae [9]
  MIC: 0.25 µg/mL (≈ 0.578 µM)
Streptococcus pneumoniae [10]
  MIC: 0.25 µg/mL (≈ 0.578 µM)
Enterococcus faecium [11]
  MIC: > 128 µg/mL
Enterococcus faecium [12]
  MIC: > 128 µg/mL
Enterococcus faecalis [13]
  MIC: > 128 µg/mL
Enterococcus faecalis [14]
  MIC: 0.25 µg/mL (≈ 0.578 µM)
Escherichia coli [15]
  MIC: > 128 µg/mL
Escherichia coli [16]
  MIC: > 128 µg/mL
Escherichia coli [17]
  MIC: > 128 µg/mL
Klebsiella pneumoniae [18]
  MIC: > 128 µg/mL
Klebsiella pneumoniae [19]
  MIC: > 128 µg/mL
Klebsiella pneumoniae [20]
  MIC: > 128 µg/mL
Pseudomonas aeruginosa [21]
  MIC: > 128 µg/mL
Pseudomonas aeruginosa [22]
  MIC: > 128 µg/mL
Pseudomonas aeruginosa [23]
  MIC: > 128 µg/mL
Pseudomonas aeruginosa [24]
  MIC: > 128 µg/mL
Pseudomonas aeruginosa [25]
  MIC: > 128 µg/mL
Streptococcus pneumoniae [30]
  Ratio: 8

## CO/N=C1\CN(c2nc3c(cc2F)c(=O)c(C(=O)O)cn3C2CC2)CC1CN (stereo unspecified) [GEMIFLOXACIN]
Staphylococcus aureus [1]
  MIC: 0.125 µg/mL (≈ 0.321 µM)
Staphylococcus aureus [2]
  MIC: 0.25 µg/mL (≈ 0.642 µM)
Staphylococcus aureus [3]
  MIC: 0.125 µg/mL (≈ 0.321 µM)
[4]
  MIC: 0.125 µg/mL (≈ 0.321 µM)
[5]
  MIC: 0.06 µg/mL (≈ 0.154 µM)
[6]
  MIC: 0.06 µg/mL (≈ 0.154 µM)
[7]
  MIC: 0.125 µg/mL (≈ 0.321 µM)
[8]
  MIC: 0.25 µg/mL (≈ 0.642 µM)
Streptococcus pneumoniae [9]
  MIC: 8 µg/mL (≈ 20.5 µM)
Streptococcus pneumoniae [10]
  MIC: 0.25 µg/mL (≈ 0.642 µM)
Enterococcus faecium [11]
  MIC: 16 µg/mL (≈ 41.1 µM)
Enterococcus faecium [12]
  MIC: 2 µg/mL (≈ 5.14 µM)
Enterococcus faecalis [13]
  MIC: 16 µg/mL (≈ 41.1 µM)
Enterococcus faecalis [14]
  MIC: 16 µg/mL (≈ 41.1 µM)
Escherichia coli [15]
  MIC: 4 µg/mL (≈ 10.3 µM)
Escherichia coli [16]
  MIC: 16 µg/mL (≈ 41.1 µM)
Escherichia coli [17]
  MIC: 2 µg/mL (≈ 5.14 µM)
Klebsiella pneumoniae [18]
  MIC: 16 µg/mL (≈ 41.1 µM)
Klebsiella pneumoniae [19]
  MIC: 8 µg/mL (≈ 20.5 µM)
Klebsiella pneumoniae [20]
  MIC: 8 µg/mL (≈ 20.5 µM)
Pseudomonas aeruginosa [21]
  MIC: 2 µg/mL (≈ 5.14 µM)
Pseudomonas aeruginosa [22]
  MIC: 0.5 µg/mL (≈ 1.28 µM)
Pseudomonas aeruginosa [23]
  MIC: 2 µg/mL (≈ 5.14 µM)
Pseudomonas aeruginosa [24]
  MIC: 0.5 µg/mL (≈ 1.28 µM)
Pseudomonas aeruginosa [25]
  MIC: 0.5 µg/mL (≈ 1.28 µM)
